Assay outcomes (PubChem BioAssay)
The list is not random: actives were taken first. Their share in the collection is about 3.8%.
FGF22 binding-1 = shifts melting point of recombinant human FGF22. recombinant FGF22 thermal shift, SYPRO orange fluorescence; percent of sucrose octasulfate shift, DMSO zero. activity (Tm shift, normalised), % at 9.99 µM. 1.5% of 340,000 active. AID 651658;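 active = mean Tm shift, scaled 0 neutral to 100 positive control, at about 1.3% or above, every replicate too, limit read from the data; inconclusive = no clear call, values can overlap the other calls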
Target sequence (Q9HCT0 whole entry, looked up): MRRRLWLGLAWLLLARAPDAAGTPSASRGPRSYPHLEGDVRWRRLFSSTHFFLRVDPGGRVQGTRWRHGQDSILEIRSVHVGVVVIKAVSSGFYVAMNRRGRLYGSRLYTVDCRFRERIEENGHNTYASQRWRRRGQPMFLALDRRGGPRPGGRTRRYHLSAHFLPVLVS
SIRT5 inh = inhibitors of human sirtuin-5 desuccinylase. Q9NXA8. Purified SirT5, succinyl-peptide AMC, trypsin-coupled fluorescence. inhibition, % at 15 µM. 1.1% of 330,000 active. AID 652115; in the data active = inhibition above about 15%; inconclusive = no clear call, values can overlap the other calls
Target sequence (Q9NXA8 whole entry, looked up): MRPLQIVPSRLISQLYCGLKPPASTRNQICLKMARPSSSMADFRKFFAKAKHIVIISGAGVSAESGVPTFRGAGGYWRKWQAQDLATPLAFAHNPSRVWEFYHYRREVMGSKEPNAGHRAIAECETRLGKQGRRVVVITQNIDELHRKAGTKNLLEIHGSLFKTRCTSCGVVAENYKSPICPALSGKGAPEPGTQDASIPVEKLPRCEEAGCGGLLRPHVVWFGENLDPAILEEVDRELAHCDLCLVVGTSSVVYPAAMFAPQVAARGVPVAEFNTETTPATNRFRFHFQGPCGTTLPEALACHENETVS
DENV2 CPE rescue = protects cells from dengue virus 2 cytopathic effect; DENV2-infected cells, cytopathic effect rescue, plate reader; 1.7% of 350,000 active; CPE inhibition, % at 9.99 µM; AID 651640; in the data active = CPE inhibition above about 20%, passing the limit was not always enough; inconclusive = no clear call, values can overlap the other calls; tested in BHK-21 cells
Xi reactivation = activators of X-chromosome reactivation in mouse fibroblasts. XiGFP mouse fibroblasts, % GFP-positive cells imaging, 3 d; cells co-treated with 5-aza-dC sensitizer; scaled so ellipticine positive control = 100%. 0.055% of 360,000 active. activation, % at 7.58 µM;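 active = mean normalized replicate activation at least 10% and every replicate at or above 10%; inconclusive = only one of the two criteria met; inactive = mean below 10% and not all replicates reach 10%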
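assay system = SV40-immortalized XiGFP fibroblast cells, line 68-5-11 | buffer or medium = DMEM plus 5-aza-dC sensitizer | doses = single-point pinned compound dosing | times = 3-day compound exposure, then 15 min fixation at room temperature | benchmarks = positive control ellipticine, 6 µM final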
FN deposition inh = fibronectin deposition inhibition. AH1F fibroblasts, Alexa488-fibronectin deposition fluorescence, overnight. inhibition, % at 12.6 µM. 0.086% of 350,000 active;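 active = mean inhibition across replicates of 30% or more, regardless of how many single replicates reach that level; inconclusive = mean under 30% yet at least half of replicates reach 30%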
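Assay system: AH1F fibroblasts / Quantity: 10000 cells per well / Medium: DMEM plus 2% serum, read in PBS / Reagent: labelled fibronectin 24 nM / Dosing: single dose, pinned / Times: 1 h cell attachment, overnight exposure to compound and label / Signal: fluorescence, ex 485 nm, em 525 nm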
ARNT TACC3 PPI = ARNT/TACC3 interaction disruption; inhibition, % at 9.99 µM; AlphaScreen His-ARNT PAS-B/GST-TACC3 binding, luminescence; TACC3 fragment carries E629A point mutation; AID 623870; 0.66% of 390,000 active;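 active = mean inhibition of replicates at least 50% and at least half of replicates each reaching 50%; inconclusive = half or more replicates reach 50% but mean below 50%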
FGF22 binding-2 = binders of human FGF22 by thermal shift; AID 720646; thermal shift activity, °C (ΔTm) at 38 µM; shares compounds with FGF22 binding-1; 2% of 1,000 active; recombinant FGF22 thermal shift, SYPRO orange fluorescence;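 active = fitted rise in melting shift crosses a set limit at or below the top valid dose tested; inconclusive = flat fit at mid-level activity, or a poor quality fit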
SYPRO no-protein = shows thermal shift signal without protein, FGF22 counter-screen; 2% of 1,000 active; AC50, µM (titrated, usually from 38 µM); compound-only SYPRO orange thermal shift counter-screen, no protein; AID 743019; shares compounds with FGF22 binding-1;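 active = rising signal whose fitted curve reaches the 0.54 level within the top valid dose, showing a melting point, actives reach about 13 µM in these data; inactive = the rest, including activity in the opposite direction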; also: value is where the raw curve crosses a fixed level and not half-maximal
Each line names hits and unclear results; the compound was inactive in the other large screens (follow-up assays come after a bar, where shown).

C[C@H]1CN([C@@H](C)CO)C(=O)c2cc(NS(=O)(=O)c3ccc(Cl)cc3)ccc2O[C@@H]1CN(C)C(=O)Nc1ccc2c(c1)OCO2	FGF22 binding-1 2.5 | FGF22 binding-2 inactive | SYPRO no-protein inactive
COc1ccc(S(=O)(=O)N[C@H]2CC[C@H](CC(=O)N3CCc4ccccc4C3)O[C@@H]2CO)cc1	FGF22 binding-1 17 (no result: FN deposition inh) | FGF22 binding-2 inactive | SYPRO no-protein inactive
O=c1c(O)c(-c2cc(O)c(O)c(O)c2)oc2cc(O)cc(O)c12	FGF22 binding-1 1.5 | FGF22 binding-2 inactive | SYPRO no-protein inactive
C[C@@H]1CN([C@@H](C)CO)C(=O)c2cccc(NC(=O)C3CC3)c2O[C@H]1CN(C)Cc1ccncc1	FGF22 binding-1 1.2 (no result: FN deposition inh) | FGF22 binding-2 inactive | SYPRO no-protein inactive
Cc1noc(C)c1S(=O)(=O)Nc1ccc2c(c1)CC(=O)N([C@@H](C)CO)C[C@@H](C)[C@@H](CN(C)Cc1ccc(Cl)c(Cl)c1)O2	FGF22 binding-1 1.5 | FGF22 binding-2 inactive | SYPRO no-protein inactive
COc1ccc(-c2ccc([C@H]3[C@H](CO)N4CCCCN(C(=O)c5ccc6c(c5)OCO6)C[C@@H]34)cc2)cc1	FGF22 binding-1 1.4 (no result: FN deposition inh) | FGF22 binding-2 inactive | SYPRO no-protein inactive
COc1ccccc1NS(=O)(=O)c1cc(C(=O)Nc2ccc(S(=O)(=O)Nc3onc(C)c3C)cc2)ccc1C	FGF22 binding-1 1.8 | FGF22 binding-2 inactive | SYPRO no-protein inactive
C[C@@H]1CN([C@H](C)CO)C(=O)Cc2cc(NC(=O)c3ccncc3)ccc2O[C@H]1CN(C)Cc1ccccc1	none (no result: FN deposition inh)
Cc1ccc(S(=O)(=O)NCCSc2nnnn2-c2ccccc2)cc1	FGF22 binding-1 35 (no result: Xi reactivation, FN deposition inh) | FGF22 binding-2 inactive | SYPRO no-protein inactive
CC1(c2ccc([N+](=O)[O-])cc2)NC(=O)N(CC(=O)Nc2ccc(N3CCCCC3)cc2)C1=O (configuration not stated)	none
C[C@@H]1CN([C@@H](C)CO)C(=O)c2cccc(NC(=O)c3ccc(-c4nccs4)cc3)c2O[C@@H]1CN(C)C	FGF22 binding-1 5.0 | FGF22 binding-2 inactive | SYPRO no-protein inactive
COc1ccc(NC(=O)N(C)C[C@@H]2Oc3c(NC(=O)Nc4ccc5c(c4)OCO5)cccc3C(=O)N([C@H](C)CO)C[C@H]2C)cc1	none (no result: FN deposition inh)
CNC[C@H]1Oc2c(NC(=O)c3cc(C)nn3C)cccc2C(=O)N([C@H](C)CO)C[C@H]1C	none (no result: FN deposition inh)
O=C(NC1CCCCC1)c1cc(-c2cccc(Cl)c2)on1	FGF22 binding-1 3.9 | FGF22 binding-2 inactive | SYPRO no-protein inactive
C[C@H]1CCCCO[C@H](CN(C)C(=O)CCC(F)(F)F)[C@@H](C)CN([C@@H](C)CO)C(=O)c2cc(N(C)C)ccc2O1	none (no result: FN deposition inh)
CCC(=O)N1[C@@H](CO)[C@@H]2c3ccccc3N(S(=O)(=O)c3ccc(F)cc3)C[C@@H]21	FGF22 binding-1 1.4 | FGF22 binding-2 inactive | SYPRO no-protein inactive
COCC(=O)N1CC2(CCN(Cc3nccs3)CC2)c2c(n(C)c3cc(OC)ccc23)[C@@H]1CO	none (no result: FN deposition inh, ARNT TACC3 PPI)
C[C@@H]1CN([C@@H](C)CO)C(=O)CCCn2nncc2CO[C@@H]1CN(C)Cc1ccc2c(c1)OCCN2C	none
C[C@@H]1CN([C@@H](C)CO)C(=O)c2cc(NC(=O)C3CC3)ccc2O[C@@H]1CN(C)C(=O)Nc1ccc2c(c1)OCO2	FGF22 binding-1 2.4 (no result: FN deposition inh) | FGF22 binding-2 inactive | SYPRO no-protein inactive
COCC(=O)N1C[C@@H](C)[C@H](OC)CN(C)C(=O)c2ccc(NC(=O)c3cc(C)on3)cc2OC[C@@H]1C	none
COc1ccc(-c2cnc3c(c2)C(=O)N([C@H](C)CO)C[C@H](C)[C@H](CN(C)Cc2ccc(C(=O)O)cc2)O3)cc1	none (no result: FN deposition inh)
Cc1ccc2c(c1)C1CN(C)CCC1N2S(=O)(=O)c1ccc(C(C)C)cc1 (configuration not stated)	FGF22 binding-1 14 | FGF22 binding-2 inactive | SYPRO no-protein inactive
O=C(CNC(=O)c1ccc(S(=O)(=O)N2CCCC2)cc1)N/N=C/c1ccc(F)cc1	FGF22 binding-1 1.4 (no result: DENV2 CPE rescue, ARNT TACC3 PPI) | FGF22 binding-2 inactive | SYPRO no-protein inactive
C[C@@H]1CCCCO[C@H](CN(C)S(C)(=O)=O)[C@H](C)CN([C@@H](C)CO)C(=O)c2cc(N(C)C)ccc2O1	DENV2 CPE rescue inconclusive (no result: FN deposition inh)
COc1ccc(CN(C)C[C@H]2Oc3c(NS(=O)(=O)c4ccccc4)cccc3C(=O)N([C@H](C)CO)C[C@H]2C)cc1	none (no result: FN deposition inh)
O=C(C[C@@H]1C=C[C@H](NC(=O)Nc2ccc(C(F)(F)F)cc2)[C@@H](CO)O1)NCc1cccc(F)c1	none (no result: FN deposition inh)
O=C(COc1cccc(Cl)c1)NCC(c1cccs1)N1CCOCC1 (configuration not stated)	FGF22 binding-1 1.6 | FGF22 binding-2 inactive | SYPRO no-protein inactive
CCCCNC(=O)c1onc(CSc2ccc(F)c(F)c2)c1C(=O)NCCCC	FGF22 binding-1 31 | FGF22 binding-2 inactive | SYPRO no-protein 6.3µM
COCC(=O)N(C)C[C@H]1Oc2ncc(-c3ccc(F)cc3)cc2C(=O)N([C@H](C)CO)C[C@H]1C	none (no result: FN deposition inh)
CC(C)NC(=O)N(C)C[C@H]1Oc2c(NS(C)(=O)=O)cccc2C(=O)N([C@@H](C)CO)C[C@@H]1C	none
CN1C(=O)c2cc(NC(=O)c3cccs3)ccc2OC[C@H]2O[C@@H](CC(=O)N3CCOCC3)CC[C@@H]21	none (no result: ARNT TACC3 PPI)
C[C@H](CO)N1C[C@H](C)[C@@H](CN(C)C(=O)Nc2ccc3c(c2)OCO3)Oc2c(NC(=O)c3cnccn3)cccc2C1=O	FGF22 binding-1 6.3 (no result: FN deposition inh) | FGF22 binding-2 inactive | SYPRO no-protein inactive
CCOc1cc(CNCCCN2CCOCC2)ccc1OCC(=O)NC(C)(C)C	none (no result: ARNT TACC3 PPI)
C[C@H](CO)N1C[C@H](C)[C@@H](CN(C)S(=O)(=O)c2ccc(Cl)cc2)Oc2c(NS(=O)(=O)c3cn(C)cn3)cccc2C1=O	none (no result: FN deposition inh)
COc1ccccc1NC(=O)c1ccc(NC(=O)COC(=O)c2ccc(O)cc2)cc1	FGF22 binding-1 1.7 | FGF22 binding-2 inactive | SYPRO no-protein inactive
O=C(O)c1cccc(-n2cc(-c3cccc(C(F)(F)F)c3)cn2)c1	FGF22 binding-1 1.6 | FGF22 binding-2 inactive | SYPRO no-protein inactive
C[C@@H]1CN([C@@H](C)CO)C(=O)c2cc(-c3cccc(C(=O)N(C)C)c3)cnc2O[C@@H]1CN(C)S(=O)(=O)c1cccc(F)c1	none (no result: FN deposition inh)
CC(C)CC#Cc1ccc([C@@H]2[C@@H](CO)N3C(=O)CN(C(=O)c4ccc5c(c4)OCO5)C[C@H]23)cc1	none (no result: FGF22 binding-1, SIRT5 inh, DENV2 CPE rescue, FN deposition inh, ARNT TACC3 PPI)
COc1ccccc1NC(=O)N[C@H]1CC[C@H](CCn2cc(-c3ccccc3OC)nn2)O[C@H]1CO	FGF22 binding-1 1.7, DENV2 CPE rescue inconclusive | FGF22 binding-2 inactive | SYPRO no-protein inactive
C[C@H](CO)N1C[C@H](C)[C@H](CN(C)Cc2ccc(Oc3ccccc3)cc2)Oc2ccc(NC(=O)CCCN(C)C)cc2C1=O	DENV2 CPE rescue inconclusive (no result: FGF22 binding-1, FN deposition inh)
